# Experimental data taken from ChEMBL document CHEMBL3297708, “Lead optimization of a novel series of imidazo[1,2-a]pyridine amides leading to a clinical candidate (Q203) as a multi- and extensively-drug-resistant anti-tuberculosis agent” (J Med Chem, 2014).
# How the values were obtained:
# [1] = tested on: Mycobacterium tuberculosis; assay: Antimycobacterial activity against Mycobacterium tuberculosis H37Rv in liquid broth culture medium; format: functional
# Procedure, shortened: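 M. tuberculosis H37Rv replicating in liquid broth culture medium; MIC80 determined, i.e. concentration inhibiting 80% of growth.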
# [2] = tested on: Mycobacterium tuberculosis; assay: Antimycobacterial activity against Mycobacterium tuberculosis H37Rv in macrophages; format: functional
# Procedure, shortened: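 M. tuberculosis H37Rv replicating inside macrophages; intracellular MIC80 determined, i.e. concentration inhibiting 80% of growth.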
# [3] = Half life in human liver microsomes; format: ADME
# Procedure, shortened: (§1)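 Metabolic stability measured by incubation in human or mouse liver microsomal preparations; half-life reported.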
# [4] = Half life in mouse liver microsomes; format: ADME; procedure, shortened: as §1
# [5] = target: Cytochrome P450 3A4 (Homo sapiens, UniProt P08684); assay: Inhibition of recombinant CYP3A4 (unknown origin) by LC/MS/MS analysis; format: ADME
# Chain of Cytochrome P450 3A4 (P08684 whole entry): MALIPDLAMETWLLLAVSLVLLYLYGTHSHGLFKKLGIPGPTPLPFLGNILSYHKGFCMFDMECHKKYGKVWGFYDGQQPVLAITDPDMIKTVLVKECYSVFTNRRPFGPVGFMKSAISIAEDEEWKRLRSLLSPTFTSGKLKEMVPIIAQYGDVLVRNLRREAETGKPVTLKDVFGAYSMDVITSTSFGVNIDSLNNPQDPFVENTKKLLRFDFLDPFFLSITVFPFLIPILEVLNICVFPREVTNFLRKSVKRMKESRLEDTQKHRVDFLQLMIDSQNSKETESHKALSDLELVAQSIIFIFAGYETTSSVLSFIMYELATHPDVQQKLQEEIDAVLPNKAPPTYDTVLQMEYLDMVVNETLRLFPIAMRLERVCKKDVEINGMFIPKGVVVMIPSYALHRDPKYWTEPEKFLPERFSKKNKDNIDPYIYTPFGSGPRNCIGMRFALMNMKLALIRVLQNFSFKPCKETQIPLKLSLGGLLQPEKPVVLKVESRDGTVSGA
# Procedure, shortened: (§2)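 Recombinant CYP enzymes (5 pmol/mL) with substrate, in 100 mM potassium phosphate pH 7.4, 3.3 mM MgCl2, with or without 1 mM NADPH; incubated 10 min (CYP1A2, CYP2C9), 20 min (CYP2C19, CYP2D6), or 3 min (CYP3A4); stopped with cold stop solution containing tolbutamide internal standard; metabolite measured by LC-MS/MS.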
# [6] = target: Cytochrome P450 2C19 (Homo sapiens, UniProt P33261); assay: Inhibition of recombinant CYP2C19 (unknown origin) by LC/MS/MS analysis; format: ADME; procedure, shortened: as §2
# Chain of Cytochrome P450 2C19 (P33261 whole entry): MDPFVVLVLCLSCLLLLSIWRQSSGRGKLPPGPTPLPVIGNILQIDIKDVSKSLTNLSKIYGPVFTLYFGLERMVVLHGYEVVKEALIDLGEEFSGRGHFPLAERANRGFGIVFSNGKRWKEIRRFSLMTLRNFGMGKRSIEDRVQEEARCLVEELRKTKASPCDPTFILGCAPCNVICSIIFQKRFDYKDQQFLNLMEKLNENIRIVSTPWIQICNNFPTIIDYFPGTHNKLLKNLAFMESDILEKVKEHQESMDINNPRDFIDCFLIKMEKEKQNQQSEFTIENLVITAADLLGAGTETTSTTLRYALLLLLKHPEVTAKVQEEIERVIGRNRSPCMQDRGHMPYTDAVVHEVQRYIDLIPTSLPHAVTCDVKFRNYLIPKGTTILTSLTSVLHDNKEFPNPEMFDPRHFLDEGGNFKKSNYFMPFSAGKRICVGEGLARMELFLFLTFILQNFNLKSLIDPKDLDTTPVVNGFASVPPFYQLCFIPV
# [7] = Solubility of the compound in aqueous solution at pH 2.1; format: physicochemical
# [8] = Solubility of the compound in phosphate buffer at pH 7.4; format: physicochemical
# [9] = target: Cytochrome P450 2D6 (Homo sapiens, UniProt P10635); assay: Inhibition of recombinant CYP2D6 (unknown origin) by LC/MS/MS analysis; format: ADME; procedure, shortened: as §2
# Chain of Cytochrome P450 2D6 (P10635 whole entry): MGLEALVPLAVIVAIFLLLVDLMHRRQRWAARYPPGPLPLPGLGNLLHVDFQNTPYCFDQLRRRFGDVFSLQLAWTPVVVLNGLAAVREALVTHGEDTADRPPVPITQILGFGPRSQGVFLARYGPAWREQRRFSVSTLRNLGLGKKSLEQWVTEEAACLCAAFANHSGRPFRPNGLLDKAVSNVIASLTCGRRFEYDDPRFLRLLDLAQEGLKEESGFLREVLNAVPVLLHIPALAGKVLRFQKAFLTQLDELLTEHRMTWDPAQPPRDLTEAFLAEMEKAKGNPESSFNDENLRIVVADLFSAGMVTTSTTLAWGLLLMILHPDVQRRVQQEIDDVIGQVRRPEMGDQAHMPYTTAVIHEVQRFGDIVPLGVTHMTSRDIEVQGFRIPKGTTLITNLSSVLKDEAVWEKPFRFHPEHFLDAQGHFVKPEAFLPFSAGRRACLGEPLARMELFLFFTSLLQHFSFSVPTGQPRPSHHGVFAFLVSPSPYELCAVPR
# [10] = target: Cytochrome P450 2C9 (Homo sapiens, UniProt P11712); assay: Inhibition of recombinant CYP2C9 (unknown origin) by LC/MS/MS analysis; format: ADME; procedure, shortened: as §2
# Chain of Cytochrome P450 2C9 (P11712 whole entry): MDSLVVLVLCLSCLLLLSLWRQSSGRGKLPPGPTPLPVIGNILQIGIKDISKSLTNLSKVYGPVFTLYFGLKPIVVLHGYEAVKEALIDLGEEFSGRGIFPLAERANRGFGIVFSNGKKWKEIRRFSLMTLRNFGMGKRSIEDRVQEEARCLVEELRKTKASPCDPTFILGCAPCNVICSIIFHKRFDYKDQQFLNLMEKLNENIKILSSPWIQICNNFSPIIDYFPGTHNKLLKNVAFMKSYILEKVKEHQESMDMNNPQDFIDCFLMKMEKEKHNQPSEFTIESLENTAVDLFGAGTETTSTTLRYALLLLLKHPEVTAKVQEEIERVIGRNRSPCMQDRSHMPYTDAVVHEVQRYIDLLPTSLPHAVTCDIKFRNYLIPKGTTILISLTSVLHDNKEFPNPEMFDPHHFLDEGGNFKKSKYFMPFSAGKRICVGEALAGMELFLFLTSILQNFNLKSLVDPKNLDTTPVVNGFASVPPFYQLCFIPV
# [11] = target: T1, Cytochrome P450 1A2 (Homo sapiens, UniProt P05177); assay: Inhibition of recombinant CYP1A2 (unknown origin) by LC/MS/MS analysis; format: ADME; procedure, shortened: as §2
# T1 sequence (P05177 whole entry): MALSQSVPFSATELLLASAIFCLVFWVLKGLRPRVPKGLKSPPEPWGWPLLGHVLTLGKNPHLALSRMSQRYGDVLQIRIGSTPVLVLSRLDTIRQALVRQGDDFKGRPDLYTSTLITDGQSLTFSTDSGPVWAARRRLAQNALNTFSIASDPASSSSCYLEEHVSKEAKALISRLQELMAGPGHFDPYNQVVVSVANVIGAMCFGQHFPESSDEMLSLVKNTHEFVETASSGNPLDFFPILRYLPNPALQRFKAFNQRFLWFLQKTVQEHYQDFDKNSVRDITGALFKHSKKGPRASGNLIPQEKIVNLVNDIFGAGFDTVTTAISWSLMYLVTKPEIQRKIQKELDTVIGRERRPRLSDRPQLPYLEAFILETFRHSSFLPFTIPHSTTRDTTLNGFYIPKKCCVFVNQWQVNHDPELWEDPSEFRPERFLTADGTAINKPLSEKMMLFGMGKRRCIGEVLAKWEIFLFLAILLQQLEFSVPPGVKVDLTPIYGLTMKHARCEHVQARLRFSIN
SMILES,MIC80 [1],MIC80 [2],half-life [3],half-life [4],IC50 [5],IC50 [6],solubility [7],solubility [8],IC50 [9],IC50 [10],IC50 [11]
CCc1nc2cc(Cl)ccn2c1C(=O)NCc1ccc(N2CCN(C)CC2)cc1,4390 nM,360 nM,117 min,12.1 min,–,–,–,–,–,–,–
CCc1nc2cc(Cl)ccn2c1C(=O)NCc1ccc(-c2ccc(C)cc2)cc1,< 0.5 nM,1.35 nM,25.4 min,23.1 min,–,–,–,–,–,–,–
CCc1nc2cc(Cl)ccn2c1C(=O)NCc1ccc(N2CCN(C(C)C)CC2)cc1,3000 nM,140 nM,> 120 min,8.9 min,–,–,–,–,–,–,–
CCc1nc2ccc(Cl)cn2c1C(=O)Nc1ccc(-c2ccccc2)cc1,> 10000 nM,> 10000 nM,–,–,–,–,–,–,–,–,–
CCc1nc2ccc(Cl)cn2c1C(=O)NCc1ccc(N2CCN(c3ccc(F)cc3)CC2)cc1,< 0.5 nM,0.3 nM,> 120 min,33.3 min,0.49 µM,1.32 µM,38.5 µg/mL,1.31 µg/mL,> 40 µM,1.33 µM,> 40 µM
CCc1nc2cc(Cl)ccn2c1C(=O)NCc1ccc(N2CCN(c3ccc(OC(F)(F)F)cc3)CC2)cc1,1.8 nM,0.11 nM,> 120 min,> 60 min,> 40 µM,> 40 µM,–,–,> 40 µM,0.17 µM,> 40 µM
CCc1nc2cc(Cl)ccn2c1C(=O)NCc1ccc(N2CCC(Cl)CC2)cc1,19 nM,2 nM,11 min,5.2 min,–,–,–,–,–,–,–
CCc1nc2ccc(Cl)cn2c1C(=O)NCc1ccc(N2CCC(c3ccc(F)cc3)CC2)cc1,< 0.5 nM,0.36 nM,62.6 min,20.3 min,> 40 µM,> 40 µM,38.5 µg/mL,3.99 µg/mL,> 40 µM,> 40 µM,> 40 µM
CCc1nc2cc(Cl)ccn2c1C(=O)NCc1ccc(-c2ccc(C(C)(C)C)cc2)cc1,12 nM,0.46 nM,18.5 min,50.7 min,–,–,–,–,–,–,–
CCc1nc2ccc(Cl)cn2c1C(=O)NCc1ccc(-c2ccc(C)cc2)cc1,0.7 nM,0.43 nM,30.5 min,40.6 min,–,–,1.42 µg/mL,1.56 µg/mL,–,–,–
Cc1nc2ccccn2c1C(=O)NCc1ccc(-c2ccccc2)cc1,250 nM,20 nM,–,–,–,–,–,–,–,–,–
CCc1nc2cc(Cl)ccn2c1C(=O)NCc1ccc(-c2ccncc2)cc1,2220 nM,740 nM,28.9 min,–,–,–,–,–,–,–,–
CCc1nc2cc(Cl)ccn2c1C(=O)NCc1ccc(N2CCC(c3ccc(F)cc3)CC2)cc1,540 nM,0.66 nM,6.8 min,18.4 min,2.07 µM,0.6 µM,–,–,> 40 µM,0.5 µM,> 40 µM
CCc1nc2cc(Cl)ccn2c1C(=O)NCc1ccc(N2CCC(C(F)(F)F)CC2)cc1,0.8 nM,0.47 nM,6.5 min,5.1 min,–,–,–,–,–,–,–
CCc1nc2ccc(Cl)cn2c1C(=O)NCc1ccc(N2CCC(c3ccc(Cl)cc3)CC2)cc1,4.1 nM,1.3 nM,57.9 min,116 min,> 40 µM,6.77 µM,39.7 µg/mL,2.59 µg/mL,> 40 µM,0.26 µM,> 40 µM
CCc1nc2cc(Cl)ccn2c1C(=O)NCc1ccc(-n2cc3c(c2)CCCC3)cc1,34 nM,3.74 nM,27.3 min,62.3 min,–,–,–,–,–,–,–
Cc1nc2ccc(Cl)cn2c1C(=O)NCc1ccc(-c2ccccc2)cc1,175 nM,42 nM,> 120 min,> 60 min,–,–,–,–,–,–,–
CCc1nc2cc(Cl)ccn2c1C(=O)NCc1ccc(N2CCC(c3ccc(Cl)cc3)CC2)cc1,1 nM,0.46 nM,67.3 min,112 min,> 40 µM,0.38 µM,–,–,> 40 µM,0.19 µM,> 40 µM
CCc1nc2ccc(Cl)cn2c1C(=O)NCc1ccc(-c2ccccc2Cl)cc1,43 nM,9.3 nM,38.9 min,13.1 min,–,–,–,–,–,–,–
